Converted amounts (≈) assume the structure as drawn. “And” between values parts separate entries of the source, which are not always exact repeats. Equal values may be shown once. Read-outs that look alike come from different tables or passages of the source.
How the values were obtained:
[1] = Pharmacokinetics of BHBM in mice; type: in vivo, mouse (C3H/HeN); conditions: for half-life: C3H/HeN, mouse, plasma, ip, IS/IN mice
How it was run: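 Test compound was dissolved at 10 mg/ml (stock) in cremophor-ethanol 1:1 and diluted in PBS to 200 or 400 µg/ml. C3H/HeN mice (n = 3), either healthy or immunocompromised and P. murina-infected, received 0.8 or 1.6 mg/kg i.v. (tail vein) or i.p. in 100 µl. Blood was taken into K2EDTA predose and at 0.5, 1, 2, 4, 8, 12 and 24 h, and plasma stored at −80°C. t1/2 = 0.693/λz.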

[2] = tested on: C. neoformans; test: NBD C6-ceramide staining; type: cell-based; conditions: 4 µg/ml; microscopy and FACS
How it was run: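 C. neoformans cells, untreated or treated with 4 µg/ml test compound, were fixed in 4% paraformaldehyde in PBS and washed. They were stained with NBD C6-ceramide for 16 h at 4°C, then incubated with 1% BSA at 4°C for 1 h to strip excess dye.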

[3] = tested on: Cryptococcus neoformans; test: In vitro susceptibility testing; type: cell-based
[4] = tested on: C. albicans, Candida parapsilosis, Paecilomyces variotii; test: MIC, poor activity; type: cell-based
How it was run: (§1)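 Inoculum prepared per CLSI M27-A3. Plates incubated at 37°C with 5% CO2 for 24 to 96 h. MIC was the lowest concentration inhibiting 50% of growth versus the drug-free control. Minimum fungicidal concentration was also measured: serial dilutions from wells were plated on YPD agar, and MFC was the lowest concentration yielding three or fewer colonies (99% of inoculum killed).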

[5] = In vivo toxicity, blood work; parameters: species or system mouse (CBA/J)
How it was run: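 Female CBA/J mice, 4 weeks old: five received 1.2 mg/kg/day test compound for 60 days, and three controls received a daily solvent injection. On day 60, blood was collected into one K2EDTA tube and one plain tube allowed to clot.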

[6] = tested on: sphingolipids of C. neoformans; test: Sphingolipid profiling by TLC and LC-MS; type: cell-based
[7] = tested on: C. neoformans; test: Mouse model of cryptococcosis, intranasal infection; type: in vivo, mouse (CBA/J); conditions: 1.2 mg/kg/day i.p.
How it was run: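 Mice (10 per group) were infected by nasal inoculation of 20 µl containing 5 × 10^5 C. neoformans. Test compound was given i.p. at 1.2 mg/kg/day in 100 µl PBS with 0.4% DMSO, starting 2 h after inoculation. Survival followed up to 60 days. Organs of survivors were homogenized in 10 ml PBS, diluted serially 1:10, plated on YPD, and incubated at 30°C for 72 h for CFU.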

[8] = tested on: Candida glabrata; test: In vitro susceptibility testing; type: cell-based; conditions: FTL strains (10)
How it was run: as §1

[9] = tested on: Coccidioides spp.; type: cell-based
[10] = tested on: Pneumocystis murina; test: In vitro testing against Pneumocystis, inhibition of ATP; type: cell-based; conditions: read-out: IC50 (percentage inhibition of ATP)
[11] = tested on: various Cryptococcus species; test: MIC; type: cell-based
How it was run: as §1

[12] = tested on: C. neoformans; test: Synergism assay; type: cell-based
[13] = tested on: Pneumocystis jirovecii; test: In vitro testing against Pneumocystis, inhibition of ATP; type: cell-based; conditions: read-out: IC50 (percentage inhibition of ATP)
[14] = tested on: Cryptococcus gattii; test: In vitro susceptibility testing; type: cell-based
How it was run: as §1

[15] = tested on: GlcCer synthesis in J774.16 cells; test: Labeling of mammalian cells with [3H]palmitate, TLC of GlcCer; type: cell-based, murine; conditions: [3H]palmitate labeling, 6 h
How it was run: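 J774.16 macrophages (5 × 10^6 cells/ml) adhered for 14 h in six-well plates. They were exposed for 4 h to test compound at the concentrations used for the fungal labeling, then given 30 µCi/ml [3H]palmitic acid for a further 2 h.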

[16] = tested on: P. murina; test: Murine pneumocystosis, corticosteroid-immunosuppressed; type: in vivo, mouse (C3H/HeN)
How it was run: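 Corticosteroid-immunosuppressed mice were infected with P. murina by cohousing with seed mice for 2 weeks. […] Treatment lasted 13 days. Lung homogenate slides were stained with Diff-Quik for trophic forms and cresyl echt violet for asci.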

[17] = tested on: C. neoformans cells; test: In vitro passages, development of resistance; type: cell-based; conditions: 15 days of in vitro passages (120 generations), 10^6 cells/ml; data not shown
[18] = tested on: GlcCer synthesis in C. neoformans; test: In vivo labeling with [3H]palmitate, TLC of GlcCer; type: cell-based; conditions: [3H]palmitate labeling
[19] = tested on: S. cerevisiae RYO0622 strain; test: IC100 prescreening; type: cell-based, Saccharomyces cerevisiae; conditions: solid SC medium, 2 days, 30°C
How it was run: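 S. cerevisiae RYO0622 cells (20 µl at OD600 10−4) spotted on solid SC medium alone, with DMSO, or with test compound at 67, 133, 266, 533 and 1,066 µg/ml in a 48-well plate. Incubation 2 days at 30°C in the dark. IC100 taken as the concentration giving 100% growth inhibition.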

[20] = tested on: J774 cells; test: In vitro toxicity; type: cell-based, murine
How it was run: (§2)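 J774.16 murine macrophages were kept in DMEM with 10% FBS and 1% pen-strep, and used until passage eight. At passage 7, 10^5 cells/well were allowed to adhere for 14 h. Test compound was then added at 0.1 to 100 µg/ml, with drug-free wells as controls. Incubation at 37°C, 5% CO2.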

[21] = In vitro toxicity; type: cell-based, murine; conditions: mouse, J774.16 macrophage cells
How it was run: as §2

[22] = tested on: Aspergillus fumigatus; test: In vitro susceptibility testing; type: cell-based
How it was run: as §1

[23] = tested on: GlcCer synthesis in C. albicans cells; test: GlcCer synthesis in C. albicans; type: cell-based; conditions: in vitro treatment; data not shown
[24] = TLC, confirmed by mass spectrometry

Structure (SMILES): Cc1ccccc1C(=O)NN=Cc1ccc(O)c(Br)c1 [BHBM, N′-(3-bromo-4-hydroxybenzylidene)-2-methylbenzohydrazide]
- half-life ([1]; 0.8 mg/kg, T1/2, IP 0.8 mg/kg (low dose)): 47.4 min
- half-life ([1]; 1.6 mg/kg, T1/2, IP 1.6 mg/kg (high dose)): 50.4 min
- distribution to brain tissue ([1]; upon administration, data not shown): readily found in brain tissue
- NBD C6-ceramide staining [2]: substantial accumulation
- MIC range [3]: 0.5−2 µg/ml and 1−2 µg/ml
- MIC range ([3]; FTL strains (13)): 0.25−8 µg/ml
- MIC [4]: > 32 µg/mL
- all other blood parameters for liver and kidney function ([5]; after 60 days of treatment): normal
- liver aspartate aminotransferase (AST) ([5]; after 60 days of treatment, 1.2 mg/kg/day, untreated 50 ± 9): 125 ± 75 U/liter
- tolerability in animals ([5]; mouse, in vivo): well tolerated
- levels of C18 hydroxyceramide and its desaturated and methylated forms ([6]; LC-MS, D0 data not shown): decreased
- GlcCer levels [6, 24]: decrease
- dihydroceramide, sphingosine, and sphingosine-1-phosphate [6, 24]: increased
- brain tissue burden (CFU) [7]: eradication of fungal cells
- lung tissue burden (CFU) [7]: decrease of fungal load
- mice surviving C. neoformans infection ([7]; up to 60 days, 10 mice per group): 90%
- MIC range [8]: 0.125−2 µg/ml
- MIC range [9]: 8 to 16 µg/mL
- IC50 ([10]; 24 h): 1.02 µg/mL (≈ 3.06 µM)
- IC50 ([10]; 48 h): < 0.01 µg/mL
- IC50 ([10]; 72 h): < 0.01 µg/mL
- IC50 ([10]; 96 h): 2.02 µg/mL (≈ 6.06 µM)
- MIC [11]: 0.25 to 8 µg/mL (≈ 0.75 to 24 µM)
- interaction category ([12]; combined with caspofungin): additive (additive effect, FIC = 1)
- interaction category ([12]; combined with fluconazole): highly synergistic
- interaction category ([12]; combined with tunicamycin): synergistic (synergistic effect, FIC < 1)
- IC50 ([13]; 24 h): 0.912 µg/mL (≈ 2.74 µM)
- IC50 ([13]; 48 h): 0.159 µg/mL (≈ 0.477 µM)
- IC50 ([13]; 72 h): 0.074 µg/mL (≈ 0.222 µM)
- IC50 ([13]; 96 h): 0.072 µg/mL (≈ 0.216 µM)
- MIC range ([14]; FTL strains (10)): 0.5−2 µg/ml
- MIC range ([14]; MDPL strains (3)): 0.5−1 µg/ml
- synthesis of mammalian GlcCer or other sphingolipids [15]: no significant changes
- number of asci or nuclei in lung homogenates ([16]; 13 days of treatment, versus vehicle-treated negative control): No significant differences
- survival ([16]; BHBM 3.2 mg/kg/day i.p., 13 days, versus untreated): survived significantly longer
- development of resistance [17]: did not develop resistance
- synthesis of GlcCer [18]: significantly inhibited
- 100% inhibitory concentration (IC100) [19]: 133 µg/mL
- EC50/MIC80 selectivity index ([20]; J774 EC50 versus MIC): 50
- selectivity index (EC50/MIC ratio) ([20]; macrophage cell line): > 50
- EC50 at 48 h [21]: 50 µg/mL (≈ 150 µM)
- MIC range ([22]; FTL strains (3)): >16 µg/mL
- MIC range ([22]; MDPL strain (1)): 8 µg/mL (≈ 24 µM)
- GlcCer synthesis [23]: inhibited GlcCer synthesis in a dose-dependent manner
